Measured values taken from ChEMBL document CHEMBL4257459, “Synergistic antifungal effect of cyclized chalcone derivatives and fluconazole against Candida albicans” (2017).
Values after ≈ are worked out from the molar mass of the structure shown.

Legend:
Candida albicans [1] = assay: Antifungal activity against fluconazole resistant Candida albicans 167-1 in presence of fluconazole by CLSI protocol based broth microdilution method; type: functional
Procedure, shortened: (§1)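 Checkerboard-style combination with fluconazole at a 1 : 1 ratio, over concentrations 2–4 fold below each agent's MIC alone, by CLSI broth microdilution. Fractional inhibitory concentration index calculated and interpreted as synergy (<0.5), additive (0.5–1), indifferent or antagonistic.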

Candida albicans [2] = assay: Antifungal activity against fluconazole susceptible Candida albicans 004B1 by CLSI protocol based broth microdilution method; type: functional
Procedure, shortened: (§2)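 Clinical isolates and control strain subcultured at least twice on TSA, 37 °C, 48 h. MICs by CLSI M27-A3 broth microdilution; compounds dissolved in DMSO to 2000 μg mL–1 stock. Fluconazole positive control, culture, media and DMSO vehicle controls in each run. Duplicate experiments; MIC in μg mL–1.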

Candida albicans [3] = assay: Inhibition of ergosterol biosynthesis in fluconazole susceptible Candida albicans ATCC 90028 at 0.5 to 1 times MIC relative to control; type: functional
Procedure, shortened: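 ATCC90028 grown in 50 ml TSB with MIC and ½ MIC of compound; untreated and 8 μg mL–1 fluconazole controls. Sterols extracted by alcoholic KOH method and spectrophotometrically scanned; ergosterol % calculated from A281.5 and A230 (E values 290 and 518) with dilution factor, per pellet weight.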

Candida albicans [4] = assay: Inhibition of ABC efflux pumps in fluconazole susceptible Candida albicans 002B1 assessed as reduction in energy-dependent rhodamine 6G efflux in presence of 0.1 M glucose after 25 mins […] relative to control
Candida albicans [5] = assay: Antifungal activity against fluconazole resistant Candida albicans 167-2 by CLSI protocol based broth microdilution method; type: functional
Procedure, shortened: (§3)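 Broth microdilution per CLSI M27-A3 against clinical C. albicans isolates. Strains sub-cultured at least twice on Tryptone Soya Agar, 37 °C, 48 h. Compounds dissolved in DMSO at 2000 μg mL–1 stock. Fluconazole positive control, plus culture, media and vehicle controls. Run in duplicate; MIC in μg mL–1.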

Candida albicans [6] = assay: Inhibition of ABC efflux pumps in fluconazole susceptible Candida albicans 003gr assessed as reduction in energy-dependent rhodamine 6G efflux in presence of 0.1 M glucose after 25 mins […] relative to control
Candida albicans [7] = assay: Inhibition of ABC efflux pumps in fluconazole resistant Candida albicans A171 assessed as reduction in energy-dependent rhodamine 6G efflux in presence of 0.1 M glucose after 25 mins by fluorescence assay relative to control
Procedure, shortened: (§4)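 Cells grown in TSB at 37 °C for 8 h, washed, resuspended in glucose-free PBS at 1 × 10^8 cells. De-energized 45 min with 5 mM deoxyglucose plus 5 mM dinitrophenol. […] Washed, sampled 5–25 min, then 0.1 M glucose added. Absorbance 527 nm, R6G from standard curve.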

Candida albicans [8] = assay: Antifungal activity against fluconazole susceptible Candida albicans 0079gr in presence of fluconazole by CLSI protocol based broth microdilution method; type: functional
Candida albicans [9] = assay: Inhibition of ABC efflux pumps in fluconazole resistant Candida albicans 167-2 assessed as reduction in energy-dependent rhodamine 6G efflux in presence of 0.1 M glucose after 25 mins […] relative to control
Candida albicans [10] = assay: Inhibition of ABC efflux pumps in fluconazole susceptible Candida albicans 0079gr assessed as reduction in energy-dependent rhodamine 6G efflux in presence of 0.1 M glucose after 25 mins by fluorescence assay relative to control; procedure, shortened: as §4
Candida albicans [11] = assay: Antifungal activity against fluconazole susceptible Candida albicans 0072gr by CLSI protocol based broth microdilution method; type: functional; procedure, shortened: as §2
Candida albicans [12] = assay: Antifungal activity against fluconazole susceptible Candida albicans 002B1 in presence of fluconazole by CLSI protocol based broth microdilution method; type: functional
Candida albicans [13] = assay: Antifungal activity against fluconazole susceptible Candida albicans 002B1 by CLSI protocol based broth microdilution method; type: functional; procedure, shortened: as §2
Candida albicans [14] = assay: Antifungal activity against fluconazole resistant Candida albicans A171 by CLSI protocol based broth microdilution method; type: functional; procedure, shortened: as §3
Candida albicans [15] = assay: Inhibition of ABC efflux pumps in fluconazole susceptible Candida albicans 004gr assessed as reduction in energy-dependent rhodamine 6G efflux in presence of 0.1 M glucose after 25 mins by fluorescence assay relative to control; procedure, shortened: as §4
Candida albicans [16] = assay: Antifungal activity against fluconazole susceptible Candida albicans 004gr in presence of fluconazole by CLSI protocol based broth microdilution method; type: functional
Candida albicans [17] = assay: Antifungal activity against fluconazole resistant Candida albicans 167-2 in presence of fluconazole by CLSI protocol based broth microdilution method; type: functional; procedure, shortened: as §1
Candida albicans [18] = assay: Inhibition of ABC efflux pumps in fluconazole susceptible Candida albicans 0072gr assessed as reduction in energy-dependent rhodamine 6G efflux in presence of 0.1 M glucose after 25 mins […] relative to control
Candida albicans [19] = assay: Antifungal activity against fluconazole resistant Candida albicans 167-1 by CLSI protocol based broth microdilution method; type: functional; procedure, shortened: as §3
Candida albicans [20] = assay: Antifungal activity against fluconazole susceptible Candida albicans 004B1 in presence of fluconazole by CLSI protocol based broth microdilution method; type: functional
Candida albicans [21] = assay: Antifungal activity against fluconazole susceptible Candida albicans 004gr by CLSI protocol based broth microdilution method; type: functional; procedure, shortened: as §2
Candida albicans [22] = assay: Inhibition of ergosterol biosynthesis in fluconazole resistant Candida albicans A171 at 0.5 to 1 times MIC relative to control; type: functional
Procedure, shortened: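 Total sterols quantified by alcoholic KOH extraction in cells grown in 50 ml TSB with compounds at MIC and ½ MIC; untreated and 8 μg mL–1 fluconazole controls. Spectral scan; ergosterol content from A281.5 and A230 absorbances, dilution factor and pellet weight, correcting for 24(28) DHE.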

Candida albicans [23] = assay: Antifungal activity against fluconazole susceptible Candida albicans 0072gr in presence of fluconazole by CLSI protocol based broth microdilution method; type: functional
Candida albicans [24] = assay: Antifungal activity against Candida albicans ATCC 90028 in presence of fluconazole by CLSI protocol based broth microdilution method; type: functional
Candida albicans [25] = assay: Inhibition of ABC efflux pumps in fluconazole susceptible Candida albicans 004B1 assessed as reduction in energy-dependent rhodamine 6G efflux in presence of 0.1 M glucose after 25 mins by fluorescence assay relative to control; procedure, shortened: as §4
Candida albicans [26] = assay: Antifungal activity against fluconazole susceptible Candida albicans 0079gr by CLSI protocol based broth microdilution method; type: functional; procedure, shortened: as §2
Candida albicans [27] = assay: Inhibition of ABC efflux pumps in fluconazole resistant Candida albicans 167-1 assessed as reduction in energy-dependent rhodamine 6G efflux in presence of 0.1 M glucose after 25 mins […] relative to control
Candida albicans [28] = assay: Antifungal activity against fluconazole resistant Candida albicans A171 in presence of fluconazole by CLSI protocol based broth microdilution method; type: functional; procedure, shortened: as §1
Candida albicans [29] = assay: Antifungal activity against fluconazole susceptible Candida albicans 003gr by CLSI protocol based broth microdilution method; type: functional; procedure, shortened: as §2
Candida albicans [30] = assay: Antifungal activity against Candida albicans ATCC 90028 by CLSI protocol based broth microdilution method; type: functional; procedure, shortened: as §2
Candida albicans [31] = assay: Antifungal activity against fluconazole susceptible Candida albicans 003gr in presence of fluconazole by CLSI protocol based broth microdilution method; type: functional

SMILES | fractional inhibitory concentration index (FICI) (Candida albicans [1]) | MIC (Candida albicans [2]) | inhibition (INH) (Candida albicans [3]) | inhibition (Candida albicans [4]) | MIC (Candida albicans [5]) | inhibition (Candida albicans [6]) | inhibition (Candida albicans [7]) | fractional inhibitory concentration index (FICI) (Candida albicans [8]) | inhibition (Candida albicans [9]) | inhibition (Candida albicans [10]) | MIC (Candida albicans [11]) | fractional inhibitory concentration index (FICI) (Candida albicans [12]) | MIC (Candida albicans [13]) | MIC (Candida albicans [14]) | inhibition (Candida albicans [15]) | fractional inhibitory concentration index (FICI) (Candida albicans [16]) | fractional inhibitory concentration index (FICI) (Candida albicans [17]) | inhibition (Candida albicans [18]) | MIC (Candida albicans [19]) | fractional inhibitory concentration index (FICI) (Candida albicans [20]) | further results
c1ccc(-c2cc(-c3ccccc3)[nH]n2)cc1 | 0.625 - 1.5 | 16 to 62 µg/mL (≈ 72.6 to 281 µM) | 66 - 99% | < 20% | 62 to 125 µg/mL (≈ 281 to 567 µM) | < 20% | < 20% | 0.63 - 2.5 | < 20% | < 20% | 16 to 62 µg/mL (≈ 72.6 to 281 µM) | 0.63 - 2.5 | 16 to 62 µg/mL (≈ 72.6 to 281 µM) | 62 to 125 µg/mL (≈ 281 to 567 µM) | < 20% | 0.63 - 2.5 | 0.625 - 1.5 | < 20% | 62 to 125 µg/mL (≈ 281 to 567 µM) | 0.63 - 2.5 | MIC (Candida albicans [21]): 16 to 62 µg/mL (≈ 72.6 to 281 µM); inhibition (INH) (Candida albicans [22]): 49 - 94%; fractional inhibitory concentration index (FICI) (Candida albicans [23]): 0.63 - 2.5; fractional inhibitory concentration index (FICI) (Candida albicans [24]): 0.63 - 2.5; inhibition (Candida albicans [25]): < 20%; MIC (Candida albicans [26]): 16 to 62 µg/mL (≈ 72.6 to 281 µM); inhibition (Candida albicans [27]): < 20%; fractional inhibitory concentration index (FICI) (Candida albicans [28]): 0.625 - 1.5; MIC (Candida albicans [29]): 16 to 62 µg/mL (≈ 72.6 to 281 µM); MIC (Candida albicans [30]): 16 to 62 µg/mL (≈ 72.6 to 281 µM); fractional inhibitory concentration index (FICI) (Candida albicans [31]): 0.63 - 2.5
SC1=NC(c2ccccc2)=CC(c2ccccc2)N1 (configuration not stated) | 0.254 - 0.27 | 0.5 to 4 µg/mL (≈ 1.88 to 15 µM) | 66 - 99% | < 20% | 8 to 16 µg/mL (≈ 30 to 60.1 µM) | < 20% | < 20% | 0.37 - 1.13 | < 20% | < 20% | 0.5 to 4 µg/mL (≈ 1.88 to 15 µM) | 0.37 - 1.13 | 0.5 to 4 µg/mL (≈ 1.88 to 15 µM) | 8 to 16 µg/mL (≈ 30 to 60.1 µM) | < 20% | 0.37 - 1.13 | 0.254 - 0.27 | < 20% | 8 to 16 µg/mL (≈ 30 to 60.1 µM) | 0.37 - 1.13 | MIC (Candida albicans [21]): 0.5 to 4 µg/mL (≈ 1.88 to 15 µM); inhibition (INH) (Candida albicans [22]): 49 - 94%; fractional inhibitory concentration index (FICI) (Candida albicans [23]): 0.37 - 1.13; fractional inhibitory concentration index (FICI) (Candida albicans [24]): 0.37 - 1.13; inhibition (Candida albicans [25]): < 20%; MIC (Candida albicans [26]): 0.5 to 4 µg/mL (≈ 1.88 to 15 µM); inhibition (Candida albicans [27]): < 20%; fractional inhibitory concentration index (FICI) (Candida albicans [28]): 0.254 - 0.27; MIC (Candida albicans [29]): 0.5 to 4 µg/mL (≈ 1.88 to 15 µM); MIC (Candida albicans [30]): 0.5 to 4 µg/mL (≈ 1.88 to 15 µM); fractional inhibitory concentration index (FICI) (Candida albicans [31]): 0.37 - 1.13
